Assay outcomes as filed in PubChem BioAssay.
Only some compounds are listed: those with a hit (about 2.3% of all), similar ones and a draw of the others.
TAAR1 ag = human TAAR1 agonism; Q96RJ0; CHO RD-HGA16 TAAR1, Fluo-8 calcium fluorescence; vehicle wells 0%, saturating PEA agonist 100%; activation, % at 3 µM; 360,000 tested, 0.99% active; AID 624467;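 active = activation above the mean activation of all test compounds in the run plus 3 SD, cut at about 38% in these data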
Target sequence (Q96RJ0 whole entry, looked up): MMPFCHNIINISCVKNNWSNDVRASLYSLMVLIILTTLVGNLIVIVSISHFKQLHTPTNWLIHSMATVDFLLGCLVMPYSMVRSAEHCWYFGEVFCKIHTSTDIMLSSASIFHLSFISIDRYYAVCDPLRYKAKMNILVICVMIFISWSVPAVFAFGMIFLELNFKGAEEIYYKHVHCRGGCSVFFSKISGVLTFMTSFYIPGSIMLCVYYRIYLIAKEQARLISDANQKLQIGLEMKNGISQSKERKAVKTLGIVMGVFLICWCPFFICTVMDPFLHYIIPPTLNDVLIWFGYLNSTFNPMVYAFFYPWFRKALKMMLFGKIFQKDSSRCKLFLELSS
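System: CHO-derived RD-HGA16 cells with stable Gα16 and human TAAR1 / Times: 17-24 h plating, Fluo-8 75 min 37 °C, 30 min RT / Technique: calcium-sensitive Fluo-8 signal, excitation 470-495, emission 515-575 nm / Measure: % activation relative to PEA EC100 response / Benchmarks: DMSO and PEA EC100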
V1R ag counter = counter-screen for oxytocin receptor agonists: human V1a receptor agonists; activation, % at 3 µM; 320,000 tested, 0.25% active; P37288; CHO-V1R cells, Fluo-8 calcium fluorescence, agonist mode; 0% DMSO, 100% 3 nM vasopressin;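 active = activation above the mean activation of all tested compounds plus 3 SD, per screening run, cut at about 20% in these data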;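 also: signal is peak over basal fluorescence ratio across a 100 second FLIPR read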
Target sequence (P37288 whole entry, looked up): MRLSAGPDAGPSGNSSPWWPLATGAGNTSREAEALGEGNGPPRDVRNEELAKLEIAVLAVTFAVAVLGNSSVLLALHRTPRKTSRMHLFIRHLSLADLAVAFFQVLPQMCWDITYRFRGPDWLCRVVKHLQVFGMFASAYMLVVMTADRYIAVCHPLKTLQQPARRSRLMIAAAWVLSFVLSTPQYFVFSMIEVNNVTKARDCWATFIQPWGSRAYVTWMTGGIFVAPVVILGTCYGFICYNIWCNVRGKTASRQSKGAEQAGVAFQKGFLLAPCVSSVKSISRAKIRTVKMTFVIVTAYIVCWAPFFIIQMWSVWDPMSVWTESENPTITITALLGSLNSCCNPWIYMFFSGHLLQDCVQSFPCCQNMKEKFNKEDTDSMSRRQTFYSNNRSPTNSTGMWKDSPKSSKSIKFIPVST
TAAR1 antagonist = antagonists of human TAAR1 | inhibition, % at 3 µM | Q96RJ0 | CHO RD-HGA16 TAAR1, Fluo-8 calcium fluorescence, antagonist | 360,000 tested, 1.5% active;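 active = inhibition above a per-plate cutoff, the mean inhibition of test compounds on that plate plus 3 SD, cut at about 49% in these data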;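 also: 0% = DMSO plus EC80 beta-PEA response and 100% = DMSO alone without agonist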
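System: RD-HGA16 CHO cells with stable hTAAR1 and Gα16 | Probe or stimulus: EC80 β-phenethylamine stimulus | Dosing: 3 µM, single point | Times: Dye loading 75 min at 37 °C, then 30 min room temperature | Measured by: Fluo-8 calcium-sensitive fluorescence | Read-out basis: % inhibition of agonist calcium response | Replicates: n of 1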
OXTR agonist = activates the human oxytocin receptor. activation, % at 3 µM. P30559. 320,000 tested, 0.32% active. CHO-OTR cells, Fluo-8 calcium fluorescence; normalized: DMSO 0%, oxytocin 100%;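 active = activation above the mean of all tested compounds plus 3 SD, cutoff set per screening run, cut at about 20% in these data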;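 also: peak over basal fluorescence ratio from a 100 s FLIPR kinetic read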
OXTR potentiate = potentiates the human oxytocin receptor response; P30559; CHO-OTR cells, Fluo-8 calcium fluorescence, potentiator mode; 0% = oxytocin EC15, 100% = EC100; activation, % at 3 µM; 320,000 tested, 0.061% active; AID 2445;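 active = activation above that plate's cutoff, the mean activation of tested compounds plus 3 SD, cut at about 6.6% in these data, passing the limit was not always enough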;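 also: 100% uses oxytocin at 75 nM as the full agonist control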
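Assay system: CHO cell line stably expressing human OTR | Also added: Oxytocin at about EC15, sub-maximal agonist stimulus | Times: Compound 6 min at room temperature before oxytocin, 100 s read | Measured by: Fluo-8 intracellular calcium fluorescence, ex 470-495, em 515-575 nm | Controls: EC15 oxytocin alone as 0%, 75 nM oxytocin as 100%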
nonsel antag count = nonselective antagonism, TAAR1 counter-screen; inhibition, % at 3 µM; counterscreen cell line, calcium fluorescence, antagonist mode; AID 651780; shares compounds with TAAR1 antagonist; 2,400 tested, 77% active; in the data active = inhibition above about 22%;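 also: CHO-Ga16 host cells stimulated with ATP at an EC80 level; 0% = agonist EC80 plus vehicle and 100% = vehicle without agonist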
TAAR1 antag conf = confirmation of human TAAR1 antagonists; shares compounds with TAAR1 antagonist; TAAR1-expressing cells, fluorescence antagonist read-out; inhibition, % at 3 µM; 2,400 tested, 40% active; AID 651785; in the data active = inhibition above about 49%;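 also: CHO-Ga16 host cells challenged with agonist PEA near its EC80; 0% = agonist at EC80 plus vehicle and 100% = vehicle with no agonist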
Ga16 nonsel ag = nonselective Ga16 agonist in TAAR1 antagonist counter-screen; shares compounds with TAAR1 antagonist; activation, % at 3 µM; 2,400 tested, 18% active; Ga16-expressing cells, calcium fluorescence, agonist counterscreen; in the data active = activation above about 12%;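 also: 0% = vehicle wells and 100% = saturating stimulus response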
TAAR1 ag counter = activates human TAAR1 in antagonist counter-screen; shares compounds with TAAR1 antagonist; hTAAR1 cell line, fluorescence activation, agonist mode; activation, % at 3 µM; 2,400 tested, 2% active; AID 651955; in the data active = activation above about 37%;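 also: CHO cells stably expressing TAAR1 with calcium dye readout; 0% = DMSO vehicle and 100% = full agonist response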
Starred values were filed as active, the others as inactive; · = no result given.

SMILES	TAAR1 ag	V1R ag counter	TAAR1 antagonist	OXTR agonist	OXTR potentiate	nonsel antag count	TAAR1 antag conf	Ga16 nonsel ag	TAAR1 ag counter
Cc1ccc(C)c(/C=N/Nc2ccccn2)c1	-3.7	-1.1	104.7*	-0.9	-2.2	-1.8	-0.4	1.4	0.5
C[C@H]1[C@H](c2ccccc2)Oc2cccc(N3CCCC3)c2S(=O)(=O)N1Cc1cccc(F)c1	1.2	·	-25.4	·	·	·	·	·	·
COc1cc(-c2noc(C)c2C#CCO)cc(OC)c1OC	4.8	-1.0	-15.2	-0.1	-7.9	·	·	·	·
O=C(N/N=C\c1cccc(F)c1)c1ccc(-c2ccccc2)cc1	-0.5	·	56.8*	·	·	-5.5	29.0	-0.5	-1.6
CCN(CC)S(=O)(=O)c1ccc2nc(NC(=O)c3ccco3)sc2c1	7.3	0.9	10.2	1.5	-6.5	·	·	·	·
COc1ccc(C(C(=O)NCc2ccccc2)N(Cc2cccnc2)C(=O)c2snc(C(N)=O)c2N)cc1OC (centres undefined)	4.3	-0.3	19.9	0.4	-7.5	·	·	·	·
Cc1c(/C=N/NC(=O)c2ccccc2O)c2ccccn2c1C(=O)c1ccc(F)cc1	13.5	2.0	92.9*	10.2	-13.3	48.3*	94.4*	11.5*	9.7
CC(=O)N1CCN(c2ccccc2NC(=O)c2ccc(-c3cccc([N+](=O)[O-])c3)o2)CC1	10.3	-0.3	66.4*	-0.6	-3.1	27.5*	49.2*	6.8	3.8
CCS(=O)(=O)N1Cc2ccccc2CC1C(=O)Nc1nnc(SCc2ccc(F)cc2)s1 (centres undefined)	29.8	2.1	62.1*	2.6	-5.6	31.8*	43.3	8.7	8.8
CCOc1ccc(-n2c(C)cc(/C=N\NC(=O)CC(=O)NC3CCCCC3)c2C)cc1	-0.3	2.1	57.2*	0.2	-8.2	25.0*	47.4	4.5	-0.7
O=C(N/N=C/c1ccc([N+](=O)[O-])o1)C(=O)Nc1ccc(C(=O)O)cc1	-1.8	0.9	-12.4	0.5	3.4	·	·	·	·
CCCCCn1nc(C(=O)OCC(=O)c2c(N)n(C)c(=O)n(C)c2=O)c2ccccc2c1=O	10.2	-0.4	1.2	-0.8	-11.2	·	·	·	·
O=S(=O)(Cc1ccc(Cl)cc1)NCc1cccnc1	6.9	1.9	-1.9	6.2	-13.2	·	·	·	·
COc1ccccc1N1CCN(C(=O)c2sc3nc(C)nc(N4CCN(c5ccccn5)CC4)c3c2C)CC1	7.0	0.1	54.8*	-1.3	-6.3	16.7	33.8	4.3	5.3
COc1ccccc1C(=O)COC(=O)c1nc2nc(C)cc(C)n2n1	0.7	0.8	-6.0	0.6	2.1	·	·	·	·
COC(=O)[C@@H](N[C@H](/C=C/c1ccccc1)[C@@H](O)Cc1ccccc1)c1ccccc1	-0.3	·	26.0	·	·	·	·	·	·
COC(=O)[C@]12C[C@H](CC(=O)N3CCSCC3)C(=O)N(Cc3ccccc3)C1=C[C@H](C1CCCC1)O[C@@H]2C	-2.1	·	-36.5	·	·	·	·	·	·
CN(C)S(=O)(=O)c1cccc(NC(=O)COc2ccccc2C(=O)Nc2ccccc2)c1	23.8	·	72.3*	·	·	52.8*	65.1*	14.0*	12.0
O=C(CSc1ccccc1)N/N=C/c1ccccc1O	16.2	1.6	0.3	2.1	-7.7	·	·	·	·
C[C@H](O)[C@@H]1C(=O)N2CCc3c([nH]c4c(-c5ccc6c(c5)OCO6)cccc34)[C@@H]2C[C@@H]1N(C)C(=O)NC1CCCCC1	1.4	·	24.9	·	·	·	·	·	·
COc1ccc(-c2cc(NC(C)=O)c3ncc(-c4ccccc4)n3c2)cc1OC	5.9	·	16.9	·	·	·	·	·	·
Cc1nnc2c3ccccc3c(-c3ccc(O)cc3)nn12	1.8	2.7	-1.0	1.4	-6.3	·	·	·	·
CCCS(=O)(=O)c1c(S(=O)(=O)CCC)c2c3ccccc3ccn2c1C(=O)OC	9.1	-0.5	48.7*	-2.6	-9.3	16.4	31.5	5.5	4.5
COC(=O)c1c(S(=O)(=O)NCc2ccccc2)sc(C(=O)O)c1C	11.5	0.7	5.4	1.1	3.1	·	·	·	·
CCOc1ccccc1N1CCN(Cc2cccc(OC)c2OC)CC1	13.3	1.1	9.1	0.4	4.0	·	·	·	·
SMILES	TAAR1 ag	V1R ag counter	TAAR1 antagonist	OXTR agonist	OXTR potentiate	nonsel antag count	TAAR1 antag conf	Ga16 nonsel ag	TAAR1 ag counter
COc1ccc(-c2nc(NC(=O)c3ccc(OCC(=O)Nc4ccc(F)cc4)c(OC)c3)sc2C)cc1	7.4	-0.4	65.2*	1.6	-2.9	29.9*	47.3	9.6	10.4
COc1ccc(-c2cc(NC=O)c3ncc(-c4ccc(C(C)=O)cc4)n3c2)cc1OC	7.8	·	25.8	·	·	·	·	·	·
NS(=O)(=O)c1ccc(Nc2nc(-c3ccc4ccccc4c3)cs2)cc1	0.4	0.2	2.4	3.0	-9.8	·	·	·	·
CC(=O)Nc1ccc(S(=O)(=O)NCCCN2CCOCC2)cc1	0.1	0.3	-7.4	0.1	-8.6	·	·	·	·
CCOC(=O)C1=C[C@@H](C(C)C)N(S(=O)(=O)c2ccc([N+](=O)[O-])cc2)[C@H]1c1ccccc1	-1.9	·	81.7*	·	·	25.5*	45.2	5.1	8.3
COc1nc(N)c(C#N)c(-c2ccc(N(C)CCC#N)cc2)c1C#N	25.6	6.2	80.6*	6.5	-10.6	29.2*	52.3*	17.3*	22.4
COc1cc(/C=C(/C#N)C(=O)c2c(C)[nH]c3ccccc23)ccc1OCC#N	8.5	2.4	55.3*	1.0	-0.8	23.8*	50.1*	19.2*	39.7*
C=CCC[C@@H](Cc1ccc(F)cc1)C(=O)OC[C@H](C)NC(=O)[C@@H](CC=C)CC(=O)N(CCO)Cc1ccccc1	1.2	-0.7	-2.2	-1.0	-7.8	·	·	·	·
COc1cc(-c2cc(NC=O)c3ncc(-c4ccc(C(C)=O)cc4)n3c2)cc(OC)c1OC	7.3	·	52.9*	·	·	23.0*	37.1	9.9	11.3
COc1ccc(OC)c(-c2cc(C(=O)Nc3ccccc3C(N)=O)c3ccccc3n2)c1	20.6	1.7	75.9*	-0.4	-4.8	34.5*	54.0*	10.6	9.5
Cc1ccc(-c2cc(C(=O)N(C)CC(=O)Nc3ccccc3Br)c3ccccc3n2)o1	14.3	-1.9	66.4*	-0.9	-8.7	34.0*	49.6*	11.9*	13.2
